{"source": "ChEMBL document CHEMBL1151829", "about": "“Molluscicidal Phloroglucinols from the Fern Elaphoglossum piloselloides” (2009)", "assay_type_in_all_cases": "functional", "key": {"[1]": {"system": "Biomphalaria peregrina", "assay": "Molluscicidal activity against Biomphalaria peregrina after 24 hrs", "conditions": "for LC50: Biomphalaria peregrina, 24 h, read-out: LD50 (the source's name)", "procedure,_shortened": "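Adult snails (seven per concentration, triplicate) exposed 24 h to test solutions in water with MeOH ≤5% v/v, per the WHO protocol. Snails were then washed and held 24 h in dechlorinated tap water with lettuce leaves before mortality was scored. Solvent-only negative control; 10 ppm CuSO₄ positive control.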"}, "[2]": {"system": "Biomphalaria peregrina", "assay": "Molluscicidal activity against Biomphalaria peregrina assessed as mortality at 40 ppm after 24 hrs", "procedure,_shortened": "(§1)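 WHO protocol on adult snails, seven per beaker, each concentration in triplicate. Test solutions in water with MeOH ≤5% v/v; same-volume solvent controls. After 24 h exposure, snails were rinsed in dechlorinated tap water and kept 24 h to recover in dechlorinated tap water with lettuce leaves. Percent mortality was then recorded at the stated ppm.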"}, "[3]": {"system": "Biomphalaria peregrina", "assay": "Molluscicidal activity against Biomphalaria peregrina assessed as mortality at 5 ppm after 24 hrs", "procedure,_shortened": "as §1"}, "[4]": {"system": "Biomphalaria peregrina", "assay": "Molluscicidal activity against Biomphalaria peregrina assessed as mortality at 20 ppm after 24 hrs", "procedure,_shortened": "as §1"}, "[5]": {"system": "Biomphalaria peregrina", "assay": "Molluscicidal activity against Biomphalaria peregrina assessed as mortality at 10 ppm after 24 hrs", "procedure,_shortened": "as §1"}, "[6]": {"system": "Biomphalaria peregrina", "assay": "Molluscicidal activity against Biomphalaria peregrina assessed as mortality at 1 ppm after 24 hrs", "procedure,_shortened": "as §1"}, "[7]": {"system": "Biomphalaria peregrina", "assay": "Molluscicidal activity against Biomphalaria peregrina assessed as mortality at 0.5 ppm after 24 hrs", "procedure,_shortened": "as §1"}, "[8]": {"system": "Biomphalaria alexandrina", "assay": "Molluscicidal activity against Biomphalaria alexandrina", "conditions": "read-out: LD50 (the source's name)"}, "[9]": {"system": "Biomphalaria pfeifferi", "assay": "Molluscicidal activity against Biomphalaria pfeifferi", "conditions": "read-out: LD50 (the source's name)"}, "[10]": {"system": "Oncomelania hupensis", "assay": "Molluscicidal activity against Oncomelania hupensis", "conditions": "read-out: LD50 (the source's name)"}}, "data": [{"smiles": "CC/C=C(\\OC(C)=O)C1=C(OC(C)=O)C(C)(CC=C(C)C)C(OC(C)=O)=C(Cc2c(OC)cc(OC(C)=O)c(C(=O)CCCCC)c2OC(C)=O)C1=O", "note": "(stereo unspecified)", "values": [{"measurement": "LD90", "setting": "[1]", "value": 58.4, "unit": "µM"}, {"measurement": "LC50", "setting": "[1]", "value": 40.6, "unit": "µM"}, {"measurement": "Activity", "setting": "[2]", "value": 81, "unit": "%"}, {"measurement": "Activity", "setting": "[3]", "value": 0, "unit": "%"}, {"measurement": "Activity", "setting": "[4]", "value": 24, "unit": "%"}, {"measurement": "Activity", "setting": "[5]", "value": 0, "unit": "%"}, {"measurement": "Activity", "setting": "[6]", "value": 0, "unit": "%"}]}, {"smiles": "CCCC(=O)C1=C(O)C(C)(CC=C(C)C)C(O)=C(Cc2c(OC)cc(O)c(C(=O)CCC)c2O)C1=O", "note": "(stereo unspecified)", "values": [{"measurement": "Activity", "setting": "[7]", "value": 0, "unit": "%"}, {"measurement": "LD90", "setting": "[1]", "value": 9, "unit": "µM"}, {"measurement": "LC50", "setting": "[1]", "value": 5.8, "unit": "µM"}, {"measurement": "Activity", "setting": "[3]", "value": 95, "unit": "%"}, {"measurement": "Activity", "setting": "[6]", "value": 10, "unit": "%"}]}, {"smiles": "CCCCCC(=O)c1c(O)cc(OC)c(CC2=C(O)C(C)(CC=C(C)C)C(O)=C(C(=O)CCC)C2=O)c1O", "note": "(stereo unspecified)", "values": [{"measurement": "Activity", "setting": "[7]", "value": 10, "unit": "%"}, {"measurement": "LD90", "setting": "[1]", "value": 2.6, "unit": "µM"}, {"measurement": "LD100", "setting": "[1]", "value": "<=5 ppm"}, {"measurement": "LC50", "setting": "[1]", "value": 1.8, "unit": "µM"}, {"measurement": "Activity", "setting": "[3]", "value": 100, "unit": "%"}, {"measurement": "Activity", "setting": "[6]", "value": 57, "unit": "%"}]}, {"smiles": "CC/C=C(\\OC(C)=O)C1=C(OC(C)=O)C(C)(CC=C(C)C)C(OC(C)=O)=C(Cc2c(OC)cc(OC(C)=O)c(C(=O)CCC)c2OC(C)=O)C1=O", "note": "(stereo unspecified)", "values": [{"measurement": "LD90", "setting": "[1]", "value": 20.7, "unit": "µM"}, {"measurement": "LC50", "setting": "[1]", "value": 14.9, "unit": "µM"}, {"measurement": "Activity", "setting": "[3]", "value": 5, "unit": "%"}, {"measurement": "Activity", "setting": "[5]", "value": 43, "unit": "%"}, {"measurement": "Activity", "setting": "[6]", "value": 0, "unit": "%"}]}, {"smiles": "O=C(Nc1ccc([N+](=O)[O-])cc1Cl)c1cc(Cl)ccc1O", "note": "[NICLOSAMIDE]", "values": [{"measurement": "LC50", "setting": "[8]", "value": "≤ 0.5", "unit": "µg/mL"}, {"measurement": "LC50", "setting": "[9]", "value": "≤ 0.5", "unit": "µg/mL"}, {"measurement": "LC50", "setting": "[10]", "value": "≤ 0.5", "unit": "µg/mL"}]}]}
